Assay results collected from several papers.
Compare with care: the assays were run in different laboratories.
Target: RAC-alpha serine/threonine-protein kinase (AKT1, Homo sapiens, UniProt P31749)

Structure (SMILES) | effect on | action | technique | tested at | endpoint | value
CNC(=O)Nc1ccc2c(c1)[C@@]1(CC2)OC(=O)N(CC(=O)N(Cc2ccc(F)cc2)[C@@H](C)C(F)(F)F)C1=O | cell-free assay |  | competition with immobilised ligand | 1 µM | remaining binding | 77%
Cn1cnc(Br)c1C1=CN(c2ncnc3[nH]cnc23)CCS1 | enzyme activity | inhibitor | radiometric | 50 nM | inhibition | 26.5%
COc1cc(Nc2cnc(C#N)c(O[C@H](C)CN(C)C)n2)ncc1-c1cnn(C)c1 | enzyme activity | inhibitor | radiometric | 10 µM | remaining activity | 87%
CCS(=O)(=O)c1cc2cc(C[C@@](O)(CC(C)(C)c3ccc(F)cc3C(N)=O)C(F)(F)F)[nH]c2cn1 | cell-free assay |  | competition with immobilised ligand | 1 µM | remaining binding | 86%
Oc1cccc(-c2nc(N3CCOCC3)c3oc4ncccc4c3n2)c1 | cell-free assay |  |  | 0.5 µM | remaining signal | 95.3%
CCCOc1ccc([C@H]2[C@H](C(=O)O)[C@@H](c3ccc4c(c3)OCO4)CN2CC(=O)Nc2c(CC)cccc2CC)cc1 | cell-free assay |  | competition with immobilised ligand | 1 µM | remaining binding | 97%
COc1cc(Cl)c(C(=O)N[C@@H](CN[C@H]2CC[C@@H](N)CC2)Cc2ccc(C#N)cc2)cc1-c1ccc(CN[C@H](C)c2ccc(C)cc2)o1 | enzyme activity | inhibitor |  | 1 µM | remaining activity | 85%
C=CC(=O)Nc1cc(Nc2nccc(Nc3cc(Cl)c(F)cc3C(C)(C)O)n2)c(OC)cc1N1CC[C@@H](N(C)C)C1 | enzyme activity | inhibitor |  | 1 µM | inhibition | -5%
Nc1nc(Nc2ccc(S(N)(=O)=O)cc2)nn1C(=O)c1c(F)cccc1F | cell-free assay |  |  | 0.5 µM | remaining signal | 120%
Cc1ccc(NC(=O)c2ccc(C)c(C(F)(F)F)c2)cc1C#Cc1nn(C2CCC(O)CC2)c2ncnc(N)c12 (stereo not shown) | cell-free assay |  |  | 10 µM | remaining signal | 101%
FC(F)c1nc2ccccc2n1-c1nc(N2CCOCC2)nc(N2CCOCC2)n1 | enzyme activity | inhibitor |  | 10 µM | remaining activity | 123%
CN(C)C1CCN(CC#Cc2nn(C3CCCC3)c3nc(NCc4ccccc4)ncc23)C1 (stereo not shown) | enzyme activity | inhibitor | FRET | 0.1 µM | inhibition | 4%
N#CCCc1ccc2c(c1)-c1[nH]c3ccc([N+](=O)[O-])cc3c1CC(=O)N2 | cell-free assay |  |  | 0.5 µM | remaining signal | 111%
COc1cc2ncnc(Nc3ccc(Oc4ccccc4)cc3C)c2cc1OC | enzyme activity | inhibitor |  | 1 µM | inhibition | 0%
Nc1c(C(=O)NCc2ccc(C(=O)NCCCC3CCCCC3)cc2)cnn1-c1ccccc1 | cell-free assay |  | competition with immobilised ligand | 0.1 µM | remaining binding | 100%
CC(C)(C)C(=O)c1sc(NC2CCCCC2)nc1N | enzyme activity | inhibitor |  | 10 µM | remaining activity | 90%
CNC(=O)Nc1ccc2c(c1)CC[C@@]21OC(=O)N(CC(=O)N(Cc2ccc(F)cc2)[C@@H](C)C(F)(F)F)C1=O | cell-free assay |  | competition with immobilised ligand | 1 µM | remaining binding | 91%
Cc1ccc(C(=O)NCc2ccsc2)cc1C#Cc1cn(C(C)C)c2ncnc(N)c12 | enzyme activity | inhibitor |  | 1 µM | activity vs control | 94%
Cc1cc(NC(=O)c2cccc3cc(-c4cccc5[nH]nc(N)c45)ccc23)ccc1F | enzyme activity | inhibitor |  | 0.1 µM | activity vs control | 107%

Structure (SMILES) | effect on | action | technique | tested at | endpoint | value
C[C@@H]1CCN(C(=O)CC#N)C[C@@H]1N(C)c1ncnc2[nH]ccc12 | cell-free assay | inhibitor |  | 0.5 µM | remaining signal | 90.3%
FC(F)(F)Oc1cccc(-c2cnc3ccc(-c4ccncc4)nn23)c1 | enzyme activity | inhibitor | radiometric | 1 µM | activity vs control | 90%
Oc1cccc(-c2nc(N3CCOCC3)c3oc4ncccc4c3n2)c1 | enzyme activity | inhibitor |  | 10 µM | remaining activity | 78%
CC(C)(O)[C@H]1CC[C@H](Nc2ccc3ncc(-c4cccc(C(F)(F)F)c4)n3n2)CC1 | enzyme activity | inhibitor |  | 1 µM | remaining activity | 93.2%
CCOc1cc(-c2nncn2C)ccc1Nc1ncc2cc(C)nc(NCC(C)(C)C)c2n1 | enzyme activity | inhibitor | FRET | 1 µM | inhibition | < 15%
COc1cc(/C=C/C(=O)CC(=O)/C=C/c2ccc(O)c(OC)c2)ccc1O | enzyme activity | inhibitor |  | 1 µM | activity vs control | 102%
Cn1cncc1C1=CN(c2ncnc3[nH]cnc23)CCS1 | enzyme activity | inhibitor | radiometric | 2 µM | inhibition | 83.7%
CS(=O)(=O)Nc1cccc(-c2csc(NC(=O)CSc3nc4nccnc4c(=O)n3CCc3ccccc3)n2)c1 | enzyme activity | inhibitor |  | 10 µM | inhibition | 1%
Cc1c(NC(=O)c2cc(C(N)=O)nc3cc(F)ccc23)c(C(F)(F)F)nn1Cc1ccc(C#N)cc1 | cell-free assay |  | competition with immobilised ligand | 1 µM | remaining binding | 91%
O=C(Nc1cnn(-c2csc(C(=O)NC3COC3)c2)c1)Nc1ccccc1Cl | enzyme activity | inhibitor |  | 5 µM | remaining activity | 95.4%
COc1cc(F)ccc1-c1ncnc(Nc2cccc(C[S@](C)(=N)=O)c2)n1 | enzyme activity | inhibitor |  | 10 µM | activity vs control | 108%
O=C1Nc2ccc(Cl)cc2C1=Cc1cc(Cl)c(O)c(Cl)c1 | cell-free assay |  |  | 0.5 µM | remaining signal | 97.9%
Nc1nc(Nc2ccccc2)sc1C(=O)c1c(F)cccc1F | enzyme activity | inhibitor |  | 10 µM | remaining activity | 84%
CNC(=O)c1cc(Oc2ccc(NC(=O)Nc3ccc(Cl)c(C(F)(F)F)c3)cc2)ccn1 | enzyme activity | inhibitor |  | 0.3 µM | inhibition | -6%
Cc1nc(C2CCN(C(=O)c3ccc(OC(F)(F)F)cc3N)CC2)c2ncc(N3CCN(C)CC3)cc2n1 | cell-free assay |  | competition with immobilised ligand | 1 µM | remaining binding | 100%
CCCOc1ccc(OC)c(F)c1C(=O)c1ccc(C(=O)N[C@@H]2CNC[C@H]2NC(=O)c2ccc3[nH]ncc3c2)cc1 | enzyme activity | inhibitor |  | 10 µM | remaining activity | 20%
CN(C)C(=O)Cn1cc(-c2nc([C@@](C)(c3ccc(-c4cnc(N)nc4)cc3)C3CC3)no2)cn1 | cell-free assay |  | competition with immobilised ligand | 1 µM | remaining binding | 94%
Cc1ccc(Nc2nccc(N(C)c3ccc4c(C)n(C)nc4c3)n2)cc1S(N)(=O)=O | enzyme activity | inhibitor |  | 10 µM | inhibition | 6%
